The subject of experiment [1] is B16-F10. In words: Induction of apoptosis in mouse B16F10 cells assessed as necrotic cells at 30 uM after 24 hrs using annexin V-FITC/propidium iodide staining by flow cytometry. Type of experiment: functional. An outline of the steps: (§1)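 B16-F10 cells grown in DMEM with 4 mM L-glutamine, 1 mM pyruvate, 4.5 g/L glucose and 10% FBS. 300,000 cells/well were plated, then treated in DMSO after 24 h. Vehicle and medium-alone controls were included. Cells were detached with EDTA-trypsin, PBS-washed and set at 1 × 10^6 cells/mL in binding buffer. Annexin V-FITC/PI staining ran 15 min at room temperature in the dark, followed by flow cytometry within 1 h.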
Background: A flow cytometer gives signals particle by particle.

For experiment [2], the system named is B16-F10. In words: Induction of apoptosis in mouse B16F10 cells at 30 uM after 24 hrs using annexin V-FITC/propidium iodide staining by flow cytometry. Type of experiment: functional. An outline of the steps: as §1
For experiment [3], the system named is B16-F10. The experiment can be described thus: Induction of apoptosis in mouse B16F10 cells assessed as early/late apoptotic cells at 30 uM after 24 hrs using annexin V-FITC/propidium iodide staining by flow cytometry. Type of experiment: functional. Put shortly:
as §1

In experiment [4] the test system is B16-F10. In words: Induction of apoptosis in mouse B16F10 cells assessed as total apoptosis at 20 uM after 48 hrs using annexin V-FITC/propidium iodide staining by flow cytometry. Type of experiment: functional, cell-based. An outline of the steps: (§2)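 B16-F10 cells in DMEM/10% FBS were plated at 300,000 cells/well, then treated 24 h later, in duplicate, in DMSO at […] for 24 or 48 h. Vehicle and medium controls were included. Annexin V-FITC/PI staining ran 15 min at room temperature in the dark. Total apoptosis (early + late) was read by flow cytometry as mean ± SD from two independent experiments.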

Experiment [5] deals with B16-F10. In words: Induction of apoptosis in mouse B16F10 cells assessed as total apoptosis at 20 uM after 24 hrs using annexin V-FITC/propidium iodide staining by flow cytometry. Type of experiment: functional. Put shortly: as §2

Activity calls are given as the source filed them. The calls are words filed in the database; no cut-off is given here. Some results are limits rather than exact numbers.

Drawing on ChEMBL document CHEMBL1914356, “Maslinic acid derivatives induce significant apoptosis in b16f10 murine melanoma cells” (2011), this text covers Activity for 37 compounds.

`CC1(C)CC[C@]2(CO)CC[C@]3(C)C(=CC[C@@H]4[C@@]5(C)C[C@H](O)[C@H](O)C(C)(C)[C@@H]5CC[C@]43C)[C@@H]2C1`: in the experiment with B16-F10 [1], the Activity is less than 10%.

With `CC1(C)CC[C@]2(CN=[N+]=[N-])CC[C@]3(C)C(=CC[C@@H]4[C@@]5(C)C[C@@H](O)[C@H](O)C(C)(C)[C@@H]5CC[C@]43C)[C@@H]2C1`, the Activity in the experiment on B16-F10 [1] is on record as less than 10%.

Turning to `CC1(C)CC[C@]2(CO)CC[C@]3(C)C(=CC[C@@H]4[C@@]5(C)C[C@@H](O)[C@H](O)C(C)(C)[C@@H]5CC[C@]43C)[C@@H]2C1`, in the experiment on B16-F10 [1], the Activity is listed as less than 10%.

Take `Cc1ccc(S(=O)(=O)OC[C@]23CCC(C)(C)C[C@H]2C2=CC[C@@H]4[C@@]5(C)C[C@H]6OC(C)(C)O[C@@H]6C(C)(C)[C@@H]5CC[C@@]4(C)[C@]2(C)CC3)cc1`: the Activity in the experiment on B16-F10 [1] is recorded as less than 10%.

`COC(=O)[C@]12CCC(C)(C)C[C@H]1C1=CC[C@@H]3[C@@]4(C)C[C@@H](C=O)C(C)(C)[C@@H]4CC[C@@]3(C)[C@]1(C)CC2`: the Activity in the experiment on B16-F10 [1] is on record as less than 10%.

Take `CC(=O)O[C@@H]1C[C@]2(C)[C@H]3CC=C4[C@@H]5CC(C)(C)CC[C@]5(C(=O)O)CC[C@@]4(C)[C@]3(C)CC[C@H]2C(C)(C)[C@H]1OC(C)=O`: the Activity in the experiment on B16-F10 [1] is listed as less than 10%.

Turning to `COC(=O)[C@]12CCC(C)(C)C[C@H]1C1=CC[C@@H]3[C@@]4(C)C[C@@H](O)C(=O)[C@](C)(CO)[C@@H]4CC[C@@]3(C)[C@]1(C)CC2`, the Activity with B16-F10 [1] is less than 10%; in the experiment with B16-F10 [2], 30%.

Take `CC1(C)CC[C@]2(CN)CC[C@]3(C)C(=CC[C@@H]4[C@@]5(C)C[C@@H](O)[C@H](O)C(C)(C)[C@@H]5CC[C@]43C)[C@@H]2C1`: the Activity in the experiment on B16-F10 [1] is reported as less than 10%.

Turning to `CC1(C)CC[C@]2(C(=O)O)CC[C@]3(C)C(=CC[C@@H]4[C@@]5(C)C[C@H](O)[C@H](O)C(C)(C)[C@@H]5CC[C@]43C)[C@@H]2C1` [AUGUSTIC ACID], the Activity in the experiment with B16-F10 [1] was less than 10%.

For the compound `COC(=O)[C@]12CCC(C)(C)C[C@H]1[C@@](O)(/C=C\[C@@]13O[C@]1(C)CC[C@H]1C(C)(C)[C@@H](O)CC[C@@]13C)[C@](C)(O)CC2`, the Activity is on record as less than 10% with B16-F10 [1] and 30% in the experiment with B16-F10 [2].

As for `CC1(C)CC[C@]2(C(=O)O)CC[C@]3(C)C(=CC[C@@H]4[C@@]5(C)C=C(O)C(=O)C(C)(C)[C@@H]5CC[C@]43C)[C@@H]2C1`, the Activity is on record as 80% in the experiment on B16-F10 [3] and less than 10% in the experiment with B16-F10 [1]. Also, the result with B16-F10 [4] was Active.

For the compound `CC(=O)O[C@@H]1C[C@]2(C)[C@H]3CC=C4[C@@H]5CC(C)(C)CC[C@]5(C(N)=O)CC[C@@]4(C)[C@]3(C)CC[C@H]2C(C)(C)[C@H]1OC(C)=O`, the Activity in the experiment with B16-F10 [1] was less than 10%.

As to `CC1(C)CC[C@]2(CO)CC[C@]3(C)[C@](O)([C@H](O)C=C4[C@@]5(C)CC[C@H](O)C(C)(C)[C@@H]5CC[C@]43C)[C@@H]2C1`, the Activity in the experiment on B16-F10 [1] is listed as less than 10%.

Consider `CC(=O)O[C@H]1CC[C@]2(C)[C@H]3C[C@H](O)[C@]45OC(=O)[C@@]6(CCC(C)(C)C[C@H]64)CC[C@@]5(C)[C@]3(C)CC[C@H]2C1(C)C`, for which, in the experiment with B16-F10 [1], the Activity is recorded as less than 10%.

Turning to `CC(=O)O[C@H]1CC[C@]2(C)C3=CC(=O)[C@]45OC(=O)[C@@]6(CCC(C)(C)C[C@H]64)CC[C@@]5(C)[C@]3(C)CC[C@H]2C1(C)C`, the Activity in the experiment on B16-F10 [1] is on record as less than 10%.

With `COC(=O)[C@]12CCC(C)(C)C[C@H]1[C@]1(/C=C\[C@@]34O[C@]3(C)CC[C@H]3C(C)(C)[C@@H](O)CC[C@@]34C)O[C@@]1(C)CC2`, the Activity with B16-F10 [1] is on record as less than 10%; in the experiment with B16-F10 [2], 30%.

Consider `CC1(C)CC[C@]2(C(=O)OCc3ccccc3)CC[C@]3(C)C(=CC[C@@H]4[C@@]5(C)CC(=O)[C@H](O)C(C)(C)[C@@H]5CC[C@]43C)[C@@H]2C1`, for which the Activity in the experiment on B16-F10 [3] is 80%; with B16-F10 [1], less than 10%; with B16-F10 [5] it was more than 70%. Besides, in the experiment on B16-F10 [4], the outcome was Active.

Consider `COC(=O)[C@]12CCC(C)(C)C[C@H]1C1=CC[C@@H]3[C@@]4(C)C[C@@H](OC(C)=O)C(=O)C(C)(C)[C@@H]4CC[C@@]3(C)[C@]1(C)CC2`, for which, in the experiment with B16-F10 [1], the Activity is less than 10%.

Take `CC1(C)CC[C@]2(CO)CC[C@]3(C)C(=CC[C@@H]4[C@@]5(C)C[C@H]6OC(C)(C)O[C@@H]6C(C)(C)[C@@H]5CC[C@]43C)[C@@H]2C1`: the Activity in the experiment on B16-F10 [1] is listed as less than 10%.

`CC1(C)CC[C@]2(C(N)=O)CC[C@]3(C)C(=CC[C@@H]4[C@@]5(C)C[C@@H](O)[C@H](O)C(C)(C)[C@@H]5CC[C@]43C)[C@@H]2C1`: the Activity in the experiment on B16-F10 [3] was 80%; with B16-F10 [1], less than 10%; with B16-F10 [5], 70%. Also, the outcome with B16-F10 [4] was Active.

In the case of `C=C1CC[C@H]2C(C)(C)[C@@H](OC(C)=O)CC[C@]2(C)/C1=C/CC1=C(C)CCC2(C(=O)OC)CCC(C)(C)C[C@@H]12` (single isomer, unassigned), in the experiment with B16-F10 [1], the Activity is less than 10%.

As to `CC(=O)O[C@H]1CC[C@]2(C)[C@H]3C=C[C@]45OC(=O)[C@@]6(CCC(C)(C)C[C@H]64)CC[C@@]5(C)[C@]3(C)CC[C@H]2C1(C)C`, the Activity in the experiment with B16-F10 [1] was less than 10%.

On to `C=C1C[C@]2(C)[C@H]3CC=C4[C@@H]5CC(C)(C)CC[C@]5(C(=O)OC)CC[C@@]4(C)[C@]3(C)CC[C@H]2C(C)(C)[C@H]1OC(C)=O`, for which the Activity in the experiment with B16-F10 [1] is less than 10%.

Turning to `COC(=O)C12CCC(C)=C(/C=C\C3=C(C)CC[C@H]4C(C)(C)[C@@H](OC(C)=O)CC[C@]34C)[C@@H]1CC(C)(C)CC2` (single isomer, unassigned), the Activity in the experiment on B16-F10 [1] was less than 10%.

As to `CC1(C)CC[C@]2(C(=O)OCc3ccccc3)CC[C@]3(C)C(=CC[C@@H]4[C@@]5(C)C=C(O)C(=O)C(C)(C)[C@@H]5CC[C@]43C)[C@@H]2C1`, the Activity in the experiment on B16-F10 [3] is recorded as 80%; in the experiment on B16-F10 [1], less than 10%. Besides, the result in the experiment on B16-F10 [4] was Active.

For the compound `COC(=O)C12CCC(C)=C(/C=C\C3=C(C)CC[C@H]4C(C)(C)[C@@H](O)CC[C@]34C)[C@@H]1CC(C)(C)CC2` (single isomer, unassigned), the Activity with B16-F10 [1] is reported as less than 10%.

For `C=C1C2CC3[C@@]4(C)CC[C@H](OC(C)=O)C(C)(C)C4CC[C@@]3(C)C2=CC[C@@]2(C(=O)OC)CCC(C)(C)CC12` (stereo not given in full), the Activity in the experiment with B16-F10 [1] is less than 10%.

Turning to `COC(=O)[C@]12CCC(C)(C)C[C@H]1C1=CC[C@@H]3[C@@]4(C)C[C@H](OC(C)=O)[C@@H](O)C(C)(C)[C@@H]4CC[C@@]3(C)[C@]1(C)CC2`, the Activity in the experiment with B16-F10 [1] is given as less than 10%.

`COC(=O)[C@]12CCC(C)(C)C[C@H]1[C@@](O)(/C=C\[C@@]13O[C@]1(C)CC[C@H]1C(C)(C)CCC[C@@]13C)[C@](C)(O)CC2`: the Activity in the experiment on B16-F10 [1] was less than 10%.

For `COC(=O)[C@]12CCC(C)(C)C[C@H]1C1=CC[C@@H]3[C@@]4(C)C=CC(=O)C(C)(C)[C@@H]4CC[C@@]3(C)[C@]1(C)CC2`, in the experiment on B16-F10 [1], the Activity was less than 10%.

For `CC1(C)CC[C@]2(C(=O)OCc3ccccc3)CC[C@]3(C)C(=CC[C@@H]4[C@@]5(C)C[C@H](O)[C@H](O)C(C)(C)[C@@H]5CC[C@]43C)[C@@H]2C1` [BENZYL AUGUSTATE], the Activity with B16-F10 [3] is 80%; in the experiment with B16-F10 [1], less than 10%. In addition, the outcome in the experiment on B16-F10 [4] was Active.

For `CC1(C)CC[C@]2(C(=O)O)CC[C@]3(C)C(=CC[C@@H]4[C@@]5(C)CC[C@H](O)C(C)(C)[C@@H]5CC[C@]43C)[C@@H]2C1` [OLEANOLIC_ACID], the Activity in the experiment on B16-F10 [1] is reported as less than 10%.

Consider `C=C1CC[C@H]2C(C)(C)CCC[C@]2(C)/C1=C/CC1=C(C)CCC2(C(=O)OC)CCC(C)(C)C[C@@H]12` (single isomer, unassigned), for which the Activity with B16-F10 [1] was less than 10%.

Consider `CC(=O)O[C@H]1CC[C@]2(C)[C@H]3C[C@H](OC(C)=O)[C@]45OC(=O)[C@@]6(CCC(C)(C)C[C@H]64)CC[C@@]5(C)[C@]3(C)CC[C@H]2C1(C)C`, for which the Activity in the experiment with B16-F10 [1] was less than 10%; with B16-F10 [2], 30%.

`CC1(C)CC[C@]2(C(=O)O)CC[C@]3(C)C(=CC[C@@H]4[C@@]5(C)C[C@@H](O)[C@H](O)C(C)(C)[C@@H]5CC[C@]43C)[C@@H]2C1` [MASLINIC ACID]: in the experiment with B16-F10 [1], the Activity is listed as less than 10%.

Regarding `CC1(C)CC[C@]2(C(=O)O)CC[C@]3(C)C(=CC[C@@H]4[C@@]5(C)CC(=O)[C@H](O)C(C)(C)[C@@H]5CC[C@]43C)[C@@H]2C1`, the results for the Activity in the experiment on B16-F10 [3] and with B16-F10 [1] were 80% and less than 10%, respectively. Also, the result with B16-F10 [4] was Active.

In the case of `CC1(C)CC[C@]2(C(=O)O)CC[C@]3(C)C(=CC[C@@H]4[C@@]5(C)C[C@@H](O)[C@H](O)C(C)(C)[C@@H]5CC[C@]43C)[C@@H]2C1`, in the experiment on B16-F10 [4], the outcome was Active.
